Measurements published in ChEMBL document CHEMBL4680121, “Development of (4-methoxyphenyl)-1H-tetrazol-5-amine regioisomers as a new class of selective antitubercular agents” (Eur J Med Chem, 2020).
pIC50: −log10 of the molar value. ≈ marks a conversion by molar mass, not a printed value.

Columns and labels:
[1] = test system: Mycobacterium tuberculosis; test: Antitubercular activity against Mycobacterium tuberculosis H37Rv ATCC 25618 assessed as fractional inhibitory concentration index incubated for 14 days in presence of 1/2 x MIC streptomycin by MABA method; assay type: functional; conditions: time 14 day
Outline: (§1)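 Interaction analysis in Middlebrook 7H9 with 10% OADC. Combination MICs came from mixing the derivative (1 to 1/32 MIC) with the reference drug at 1/2 MIC, and the reverse, after 14 days at 37 °C with McFarland 1 inoculum. FICI was calculated from the combination MIC values and the MICs alone.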

[2] = test system: Mycobacterium tuberculosis; test: Antitubercular activity against Mycobacterium tuberculosis Spec.192 assessed as ethambutol MIC incubated for 14 days in presence of ethambutol by MABA method; assay type: functional; conditions: Mycobacterium tuberculosis, 192, 336 h; time 14 day
Outline: (§2)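 In Middlebrook 7H9 with 10% OADC, the reference drug (INH, RMP, SM or EMB) at 1 to 1/32 of its MIC alone was mixed with the test derivative fixed at 1/2 its MIC. 4 ml samples were inoculated with McFarland 1 suspension and incubated 14 days at 37 °C. MIC is the lowest drug concentration in combination that inhibited growth.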

Mycobacterium xenopi = test: Antibacterial activity against Mycobacterium xenopi assessed as inhibition of microbial growth incubated for 1 week by MABA method; assay type: functional; conditions: 168 h, time 1 weeks
Outline: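 Microplate Alamar Blue assay using two-fold serial microdilution in Middlebrook 7H9 broth with 10% OADC, compounds 0.125–512 µg/ml from DMSO stocks. Inoculum came from fresh LJ culture, was adjusted to McFarland 1 and diluted 1:20. Plates were incubated 1 week at 37 °C, Alamar blue was added and plates were re-incubated 24 h. MIC was the lowest concentration preventing the blue-to-pink change. Each plate carried growth and sterile controls.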

Staphylococcus aureus = test: Antibacterial activity against Staphylococcus aureus ATCC 6538 assessed as bacterial growth inhibition measured after 18 hrs by two-fold serial microdilution method; assay type: functional
Outline: (§3)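 Two-fold serial broth microdilution in MH II medium following modified CLSI procedures. Compounds were dissolved in DMSO and diluted in medium to at most 1% solvent, tested from 0.03125 to 512 μg/ml. Final inoculum 10^6 CFU/ml. MIC was taken as the lowest concentration with no visible growth after 18 h at 35 °C.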

HaCaT = test: Cytotoxicity against human HaCaT cells assessed as LDH release at 100 uM incubated for 72 hrs by LDH assay; assay type: cell-based
Outline: (§4)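 LDH release measured with a kit after 72 h exposure to 100 μM compound. Cells were seeded at 1×10^4 per well in DMEM or EMEM with 2% FBS. Absorbance was read at 490 nm. Release (%) = (A sample − A low control)/(A high control − A low control) × 100, with the Triton X-100 (1%) control taken as 100% release. Values are mean ± SD of three independent experiments run in triplicate.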

[3] = test system: Mycobacterium tuberculosis; test: Antitubercular activity against Mycobacterium tuberculosis H37Rv ATCC 25618 assessed as fractional inhibitory concentration index incubated for 14 days in presence of 1/2 x MIC ethambutol by MABA method; assay type: functional; conditions: time 14 day; outline: as §1
A549 = test: Cytotoxicity against human A549 cells assessed as LDH release at 100 uM incubated for 72 hrs by LDH assay; assay type: cell-based; conditions: a549, 72 h; outline: as §4
V79 [4] = test: Cytotoxicity against Chinese Hamster V79 cells assessed as reduction in cell viability at 100 uM measured after 72 hrs by MTT assay; assay type: cell-based, Cricetulus griseus; conditions: v79, 72 h
Outline: (§5)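 MTT viability assay on cells grown in DMEM with 10% heat-inactivated FBS, penicillin/streptomycin and 20 mM HEPES at 37 °C/5% CO2. Cells were seeded at 1×10^4 per well and allowed to adhere for 24 h, then the medium was refreshed. Compounds were added at 20–140 μM for 72 h at 37 °C, followed by MTT (0.5 mg/mL in serum-free medium) for 4 h. Untreated cells served as control. IC50 is the concentration giving 50% growth inhibition versus control.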

Proteus vulgaris = test: Antibacterial activity against Proteus vulgaris NCTC 4635 assessed as bacterial growth inhibition measured after 18 hrs by two-fold serial microdilution method; assay type: functional; outline: as §3
[5] = test system: Mycobacterium tuberculosis; test: Antitubercular activity against Mycobacterium tuberculosis H37Rv ATCC 25618 assessed as streptomycin MIC incubated for 14 days in presence of streptomycin by MABA method; assay type: functional; conditions: H37Rv ATCC 25618, 336 h, time 14 day; outline: as §2
[6] = test system: Staphylococcus epidermidis; test: Antibacterial activity against Staphylococcus epidermidis ATCC 1457 assessed as bacterial growth inhibition measured after 18 hrs by two-fold serial microdilution method; assay type: functional; outline: as §3
[7] = test system: Staphylococcus epidermidis; test: Antibacterial activity against Staphylococcus epidermidis ATCC 12228 assessed as bacterial growth inhibition measured after 18 hrs by two-fold serial microdilution method; assay type: functional; outline: as §3
V79 [8] = test: Cytotoxicity against Chinese Hamster V79 cells assessed as reduction in cell viability measured after 72 hrs by MTT assay; assay type: cell-based; conditions: Cricetulus griseus, V79, 72 h; outline: as §5
[9] = test system: Mycobacterium tuberculosis; test: Antitubercular activity against Mycobacterium tuberculosis H37Rv ATCC 25618 assessed as isoniazid MIC incubated for 14 days in presence of isoniazid by MABA method; assay type: functional; conditions: H37Rv ATCC 25618, 336 h, time 14 day; outline: as §2
[10] = test system: Mycobacterium tuberculosis; test: Antitubercular activity against Mycobacterium tuberculosis Spec.192 assessed as fractional inhibitory concentration index in presence of 1/2 x MIC rifampicin incubated for 14 days by MABA method; assay type: functional; conditions: time 14 day; outline: as §1
[11] = test system: Mycobacterium tuberculosis; test: Antitubercular activity against Mycobacterium tuberculosis Spec.192 assessed as streptomycin MIC incubated for 14 days in presence of streptomycin by MABA method; assay type: functional; conditions: Mycobacterium tuberculosis, 192, 336 h; time 14 day; outline: as §2
[12] = test system: Mycobacterium tuberculosis; test: Antitubercular activity against Mycobacterium tuberculosis Spec.192 assessed as reduction in bacterial growth incubated for 14 days in presence of 1/2 x MIC rifampicin by MABA method; assay type: functional; conditions: Mycobacterium tuberculosis, 192, 336 h; time 14 day
Outline: (§6)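 Checkerboard-type combination in Middlebrook 7H9 with 10% OADC. The test derivative at 1 to 1/32 of its MIC alone was mixed with the reference drug fixed at 1/2 its MIC. 4 ml samples were inoculated with McFarland 1 suspension and incubated 14 days at 37 °C. MIC is the lowest derivative concentration in combination that inhibited growth in liquid medium.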

[13] = test system: Mycobacterium tuberculosis; test: Antitubercular activity against Mycobacterium tuberculosis Spec.192 assessed as inhibition of microbial growth incubated for 1 week by MABA method; assay type: functional; conditions: Mycobacterium tuberculosis, 192, 168 h; time 1 weeks
Outline: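 Microplate Alamar Blue assay in Middlebrook 7H9 broth with 10% OADC. Inoculum from fresh LJ culture was adjusted to McFarland 1 and diluted 1:20. DMSO stocks were two-fold serially diluted to final 0.125–512 µg/ml, with growth and sterile controls. Plates ran 1 week at 37 °C, then Alamar blue was added for 24 h. MIC is the lowest concentration preventing the blue-to-pink change.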

[14] = test system: Mycobacterium tuberculosis; test: Antitubercular activity against Mycobacterium tuberculosis H37Rv ATCC 25618 assessed as reduction in bacterial growth incubated for 14 days in presence of 1/2 x MIC isoniazid by MABA method; assay type: functional; conditions: H37Rv ATCC 25618, 336 h, time 14 day; outline: as §6
[15] = test system: Mycobacterium tuberculosis; test: Antitubercular activity against Mycobacterium tuberculosis H37Rv ATCC 25618 assessed as fractional inhibitory concentration index incubated for 14 days in presence of 1/2 x MIC rifampicin by MABA method; assay type: functional; conditions: time 14 day; outline: as §1
[16] = test system: Mycobacterium tuberculosis; test: Antitubercular activity against Mycobacterium tuberculosis Spec.192 assessed as fractional inhibitory concentration index in presence of 1/2 x MIC streptomycin incubated for 14 days by MABA method; assay type: functional; conditions: time 14 day; outline: as §1
[17] = test system: Mycobacterium tuberculosis; test: Antitubercular activity against Mycobacterium tuberculosis H37Rv ATCC 25618 assessed as reduction in bacterial growth incubated for 14 days in presence of 1/2 x MIC rifampicin by MABA method; assay type: functional; conditions: H37Rv ATCC 25618, 336 h, time 14 day; outline: as §6

Structure (SMILES) | fractional inhibitory concentration index (FICI) [1] | MIC [2] [µg/mL] | MIC (Mycobacterium xenopi) [µg/mL] | MIC (Staphylococcus aureus) [µg/mL] | Activity (HaCaT) [%] | fractional inhibitory concentration index (FICI) [3] | Activity (A549) | Activity (V79 [4]) | MIC (Proteus vulgaris) [µg/mL] | MIC [5] [µg/mL] | MIC [6] [µg/mL] | MIC [7] [µg/mL] | pIC50 (V79 [8]) | MIC [9] [µg/mL] | fractional inhibitory concentration index (FICI) [10] | MIC [11] [µg/mL] | MIC [12] [µg/mL] | MIC [13] [µg/mL] | MIC [14] [µg/mL] | fractional inhibitory concentration index (FICI) [15] | further results
COc1ccc(-n2nnnc2Nc2ccc(Br)cc2)cc1 | 0.375 | 1 | 256 | > 256 | 7.25 | 0.625 | Non-Toxic | Non-Toxic | > 256 | 0.25 | > 256 | 256 (≈ 739 µM) | 3.67 | 0.5 | 0.5 | 0.25 | 0.5 | 2 | 0.25 | 0.5 | fractional inhibitory concentration index (FICI) [16]: 0.375; MIC [17]: 0.5 µg/mL
COc1ccc(-n2nnnc2Nc2cccc(Br)c2)cc1 | 0.5 | 1 | > 512 | > 256 | 4.88 | 0.75 | Non-Toxic | Non-Toxic | > 256 | 0.25 | > 256 | > 256 | 3.62 | 0.5 | 0.5 | 0.25 | 0.5 | 2 | 0.25 | 0.5 | fractional inhibitory concentration index (FICI) [16]: 0.5; MIC [17]: 0.5 µg/mL
